Experiments:
[1] = folding enthalpy; higher = less favourable; fluorescence melt of hairpins on a sequencing array, two-state fit; settings: sodium 0.088 M
In short: (§1)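 With Cy3 and quencher oligos annealed, library hairpins on a sequenced MiSeq flow cell were imaged for Cy3 fluorescence in 50 mM Na-HEPES pH 8.0, 25 mM NaCl, in 2.5 °C steps up to 60 °C. Melting temperature and folding enthalpy were derived from bootstrapped two-state fits of signals normalised to pre-quench Cy3 and to control constructs. Four replicates were combined by inverse variance, with fitted temperatures raised by 9.35 °C to match UV melts.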

[2] = melting temperature; fluorescence melt of hairpins on a sequencing array, two-state fit, raised by 9.35 °C to match UV melts; settings: sodium 0.088 M
In short: as §1

Sequence	folding enthalpy [1]	Tm [2]
GCAACGCGAAAGCGACGC ((..(((....)))..))	-15.9 kcal/mol	48.5 °C
GCAACGCGAAAGCGCCGC ((..(((....)))..))	-9.13 kcal/mol	40.8 °C
GCAACGCGAAAGCGTCGC ((.((((....)))).))	-22.2 kcal/mol	64.7 °C
GCAACGCGAAAGCTCTGC (((..((....))..)))	-9.33 kcal/mol	34.6 °C
GCAACGGCGAAAGCCTGC (((..(((....))))))	-15.2 kcal/mol	47 °C
GCAACTGGAAACAGTCGC ((.((((....)))).))	-33 kcal/mol	45.9 °C
GCAAGACGAAAGTCATGC (((.(((....))).)))	-32.2 kcal/mol	54.4 °C
GCAAGAGGAAACTCCTGC (((.(((....))).)))	-18.2 kcal/mol	35.2 °C
GCAAGCACGAAAGTGTGC (((..(((....))))))	-16 kcal/mol	40.4 °C
GCAAGCGAAAGCTAGTGC ((((((....)))..)))	-17.8 kcal/mol	39.9 °C
GCAAGCGGAAACGTTTGC ((((.((....)).))))	-38.5 kcal/mol	53.5 °C
GCAAGGCCGAAAGGCTGC (((..(((....))))))	-14.8 kcal/mol	51.6 °C
GCAAGGCGAAAGCATTGC ((((.((....)).))))	-38.2 kcal/mol	67.2 °C
GCAAGGCGAAAGCCTAGC ((.((((....)))).))	-18.4 kcal/mol	61.7 °C
GCAAGGCGAAAGCCTGC (((.(((....))))))	-19.8 kcal/mol	66.5 °C
GCAAGGCGAAAGCGGTGC (((..((....))..)))	-21.2 kcal/mol	47.1 °C
GCAAGGCGAAAGCGTCGC ((.(.((....)).).))	-15.4 kcal/mol	40.7 °C
GCAAGGCGAAAGCTTAGC ((.(.((....)).).))	-13.6 kcal/mol	38.8 °C
GCAAGGGCGAAAGCCTGC (((..(((....))))))	-14 kcal/mol	50.9 °C

Sequence	folding enthalpy [1]	Tm [2]
GCAAGGGGAAACCCTTAC (.(((((....))))).)	-14.3 kcal/mol	33.6 °C
GCAAGTACGAAAGTATGC (((..(((....))))))	-19 kcal/mol	33.4 °C
GCAAGTCGAAAGACTGC (((.(((....))))))	-25.8 kcal/mol	57.1 °C
GCAAGTGAAAACTTGC ((((((....))))))	-35.4 kcal/mol	61.5 °C
GCAAGTGCGAAAGCATGC (((..(((....))))))	-14 kcal/mol	44.5 °C
GCAAGTGGAAACATTTGC ((((.((....)).))))	-29.8 kcal/mol	45.9 °C
GCAAGTGGAAACGTTTGC ((((..(....)..))))	-20.4 kcal/mol	34.4 °C
GCAATACGAAAGTATGC (((.(((....))))))	-29.4 kcal/mol	50.6 °C
GCAATAGCGAAAGCTTGC (((..(((....))))))	-24.7 kcal/mol	48.7 °C
GCAATAGGAAACTACTGC (((.(((....))).)))	-14.5 kcal/mol	29.8 °C
GCAATCGAAAGATATGC ((((((....))).)))	-21.1 kcal/mol	36.3 °C
GCAATCGAAAGATGGTGC ((((((....)))..)))	-21.2 kcal/mol	36.3 °C
GCAATCGAAAGATTTGC ((((((....))).)))	-27.6 kcal/mol	44.2 °C
GCAATCGGAAACGATTGC (((((((....)))))))	-41.9 kcal/mol	69.2 °C
GCAATGCGAAAGCAATGC (((.(((....))).)))	-40 kcal/mol	56.5 °C
GCAATGCGAAAGCACAGC ((..(((....)))..))	-14.9 kcal/mol	34.3 °C
GCAATGCGAAAGCAGAGC ((..(((....)))..))	-19.5 kcal/mol	55 °C
GCAATGCGAAAGCCTAGC ((.(.((....)).).))	-11.2 kcal/mol	26.8 °C

Source: the array DNA melting data of Ke et al. (doi:10.1101/2024.01.08.574731)
